ChEMBL document CHEMBL1157757, “Macrocyclic hexaoxazoles: Influence of aminoalkyl substituents on RNA and DNA G-quadruplex stabilization and cytotoxicity” (Bioorg Med Chem Lett, 2010)

Legend:
[1] = Cytotoxicity against human RPMI8402 cells after 4 days by MTT assay; assay type: functional, cell-based; conditions: RPMI 8402, 96 h
How it was run: (§1)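 Growth inhibition in RPMI 8402, KB3-1, MDR1-expressing KBV-1 and BCRP-expressing KBH5.0 cells; IC50 reported as mean of three experiments ± standard deviation.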

[2] = Cytotoxicity against multidrug-resistant human KBH5.0 cells expressing BCRP after 4 days by MTT assay; assay type: functional, cell-based; conditions: KBH5.0 cell, 96 h; how it was run: as §1
[3] = Cytotoxicity against multidrug-resistant human KBV1 cells expressing MDR1 after 4 days by MTT assay; assay type: functional, cell-based; conditions: KB-V1, 96 h; how it was run: as §1
[4] = Cytotoxicity against wild type human KB3-1 cells after 4 days by MTT assay; assay type: functional, cell-based; conditions: KB 3-1, 96 h; how it was run: as §1
Nucleic Acid [5] = assay: Binding affinity to human G-quadruplex d[T2G3(T2AG3)3A] DNA assessed as change in transition temperature at 20 uM in presence of 150 mM K+ ions; assay type: nucleic-acid assay
How it was run: (§2)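 Quadruplex UV melting of hTel DNA or AurA RNA at 5 µM in strand, ligand 20 µM, in 10 mM potassium phosphate pH 7.5 plus 132 mM KCl (150 mM total K+); Ttran from maxima or minima of first-derivative melting profiles; ΔTtran uncertainty 0.5 °C.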

Nucleic Acid [6] = assay: Binding affinity to r[AG4CG2-CUG2UCG2AGUG2C] sequence of quadruplex RNA assessed as change in transition temperature at 20 uM in presence of 150 mM K+ ions; assay type: nucleic-acid assay; how it was run: as §2
[7] = Cytotoxicity against human RPMI8402 cells; assay type: functional, cell-based; conditions: RPMI 8402; how it was run: as §1

Row | Structure (SMILES) | IC50 [1] [nM] | IC50 [2] [nM] | IC50 [3] [nM] | IC50 [4] [nM] | ΔTm (Nucleic Acid [5]) [°C] | ΔTm (Nucleic Acid [6]) [°C] | IC50 [7] [nM]
1 | NCC[C@@H]1NC(=O)c2coc(n2)-c2coc(n2)-c2coc(n2)[C@H](CCN)NC(=O)c2coc(n2)-c2coc(n2)-c2coc1n2 | > 10000 | > 10000 | > 10000 | > 10000 | – | – | –
2 | CC(C)[C@@H]1NC(=O)c2coc(n2)-c2coc(n2)-c2coc(n2)C/C=C/c2coc(n2)-c2coc(n2)-c2coc1n2 | 30 | 40 | 3500 | 40 | – | – | –
3 | CC(C)[C@@H]1NC(=O)c2coc(n2)-c2coc(n2)-c2coc(n2)[C@H](C(C)C)NC(=O)c2coc(n2)-c2coc(n2)-c2coc1n2 [HEXAOXAZOLE DIVALINE] | 540 | 450 | 7700 | 350 | 11.5 | 19.5 | 540
4 | CC(=O)NCCC[C@@H]1NC(=O)c2coc(n2)-c2coc(n2)-c2coc(n2)[C@H](C(C)C)NC(=O)c2coc(n2)-c2coc(n2)-c2coc1n2 | 2500 | 3000 | > 10000 | 3400 | – | – | –
5 | CC(C)[C@@H]1NC(=O)c2coc(n2)-c2coc(n2)-c2coc(n2)[C@H](CCNC(=O)OC(C)(C)C)NC(=O)c2coc(n2)-c2coc(n2)-c2coc1n2 | 310 | 250 | > 10000 | 290 | – | – | –
6 | CN(C)CCCC[C@@H]1NC(=O)c2coc(n2)-c2coc(n2)-c2coc(n2)[C@H](CCCCN(C)C)NC(=O)c2coc(n2)-c2coc(n2)-c2coc1n2 | > 10000 | 3600 | > 10000 | 4000 | – | – | –
7 | CC(C)[C@@H]1NC(=O)c2coc(n2)-c2coc(n2)-c2coc(n2)[C@H](CCCN(C)C)NC(=O)c2coc(n2)-c2coc(n2)-c2coc1n2 | 230 | 70 | > 10000 | 300 | 24 | – | –
8 | CN(C)CC[C@@H]1NC(=O)c2coc(n2)-c2coc(n2)-c2coc(n2)[C@H](CCN(C)C)NC(=O)c2coc(n2)-c2coc(n2)-c2coc1n2 | 4300 | 650 | > 10000 | 2800 | – | – | –
9 | CC(C)[C@@H]1NC(=O)c2coc(n2)-c2coc(n2)-c2coc(n2)[C@H](CCN)NC(=O)c2coc(n2)-c2coc(n2)-c2coc1n2 | 1200 | 1200 | > 10000 | 2200 | – | – | –
10 | CC(=O)NCC[C@@H]1NC(=O)c2coc(n2)-c2coc(n2)-c2coc(n2)[C@H](C(C)C)NC(=O)c2coc(n2)-c2coc(n2)-c2coc1n2 | 950 | 900 | > 10000 | 450 | – | – | –
11 | CC(C)[C@@H]1NC(=O)c2coc(n2)-c2coc(n2)-c2coc(n2)[C@H](CCCN)NC(=O)c2coc(n2)-c2coc(n2)-c2coc1n2 | 2500 | 380 | > 10000 | 800 | – | – | –
12 | CC(=O)NCCCC[C@@H]1NC(=O)c2coc(n2)-c2coc(n2)-c2coc(n2)[C@H](C(C)C)NC(=O)c2coc(n2)-c2coc(n2)-c2coc1n2 | 750 | 1900 | > 10000 | 710 | – | – | –
13 | CC(=O)NCC[C@@H]1NC(=O)c2coc(n2)-c2coc(n2)-c2coc(n2)[C@H](CCNC(C)=O)NC(=O)c2coc(n2)-c2coc(n2)-c2coc1n2 | > 10000 | > 10000 | > 10000 | > 10000 | – | – | –
14 | CC(C)[C@@H]1NC(=O)c2coc(n2)-c2coc(n2)-c2coc(n2)[C@H](CCCCNC(=O)OC(C)(C)C)NC(=O)c2coc(n2)-c2coc(n2)-c2coc1n2 | 350 | 330 | > 10000 | 300 | – | – | –
15 | CC(=O)NCCC[C@@H]1NC(=O)c2coc(n2)-c2coc(n2)-c2coc(n2)[C@H](CCCNC(C)=O)NC(=O)c2coc(n2)-c2coc(n2)-c2coc1n2 | > 10000 | > 10000 | > 10000 | > 10000 | – | – | –
16 | CC(C)(C)OC(=O)NCC[C@@H]1NC(=O)c2coc(n2)-c2coc(n2)-c2coc(n2)[C@H](CCNC(=O)OC(C)(C)C)NC(=O)c2coc(n2)-c2coc(n2)-c2coc1n2 | 350 | 250 | > 10000 | 250 | – | – | –
17 | NCCCC[C@@H]1NC(=O)c2coc(n2)-c2coc(n2)-c2coc(n2)[C@H](CCCCN)NC(=O)c2coc(n2)-c2coc(n2)-c2coc1n2 | – | > 10000 | > 10000 | > 10000 | – | – | –
18 | CC(C)[C@@H]1NC(=O)c2coc(n2)-c2coc(n2)-c2coc(n2)[C@H](CCCCN)NC(=O)c2coc(n2)-c2coc(n2)-c2coc1n2 | 4800 | 3000 | > 10000 | 3400 | – | – | –
19 | CC(C)(C)OC(=O)NCCCC[C@@H]1NC(=O)c2coc(n2)-c2coc(n2)-c2coc(n2)[C@H](CCCCNC(=O)OC(C)(C)C)NC(=O)c2coc(n2)-c2coc(n2)-c2coc1n2 | 400 | 330 | > 10000 | 250 | – | – | –
20 | CC(C)(C)OC(=O)NCCC[C@@H]1NC(=O)c2coc(n2)-c2coc(n2)-c2coc(n2)[C@H](CCCNC(=O)OC(C)(C)C)NC(=O)c2coc(n2)-c2coc(n2)-c2coc1n2 | 1400 | 380 | > 10000 | 450 | – | – | –
21 | CC(=O)NCCCC[C@@H]1NC(=O)c2coc(n2)-c2coc(n2)-c2coc(n2)[C@H](CCCCNC(C)=O)NC(=O)c2coc(n2)-c2coc(n2)-c2coc1n2 | 3300 | 4500 | > 10000 | 4000 | – | – | –
22 | NCCC[C@@H]1NC(=O)c2coc(n2)-c2coc(n2)-c2coc(n2)[C@H](CCCN)NC(=O)c2coc(n2)-c2coc(n2)-c2coc1n2 | > 10000 | 3100 | > 10000 | 6300 | – | – | –
23 | CC(C)[C@@H]1NC(=O)c2coc(n2)-c2coc(n2)-c2coc(n2)[C@H](CCCNC(=O)OC(C)(C)C)NC(=O)c2coc(n2)-c2coc(n2)-c2coc1n2 | 290 | 150 | > 10000 | 230 | – | – | –
24 | CN(C)CCC[C@@H]1NC(=O)c2coc(n2)-c2coc(n2)-c2coc(n2)[C@H](CCCN(C)C)NC(=O)c2coc(n2)-c2coc(n2)-c2coc1n2 | > 10000 | 3000 | > 10000 | 4200 | – | – | –
